ChEMBL document CHEMBL2203229, “Structure Activity Relationship Study of the Cleistriosides and Cleistetrosides for Antibacterial/Anticancer Activity” (ACS Med Chem Lett, 2012)
Converted amounts (≈) assume the structure as drawn.

Columns and labels:
[1] = system: SF-539; assay: Growth inhibition of human SF539 cells after 48 hrs by sulforhodamine B assay; format: functional; settings: SF-539, 48 h
How it was run: (§1)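 Cells in RPMI 1640 with 5% FBS, plated at 5,000–40,000/well and grown 24 h. Time-zero plates fixed with TCA. Five drug concentrations, 48 h at 37 °C, 5% CO₂. Fixation with TCA (10% final for adherent lines; 16% final for suspension lines), staining with 0.4% SRB, reading at 515 nm. GI50 is the concentration giving a 50% reduction in net protein increase relative to time zero.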

[2] = system: SR; assay: Growth inhibition of human SR cells after 48 hrs by sulforhodamine B assay; format: functional; how it was run: as §1
[3] = system: RPMI-8226; assay: Growth inhibition of human RPMI8226 cells after 48 hrs by sulforhodamine B assay; format: functional; settings: RPMI-8226, 48 h; how it was run: as §1
[4] = system: OVCAR-3; assay: Growth inhibition of human OVCAR3 cells after 48 hrs by sulforhodamine B assay; format: functional; settings: OVCAR-3, 48 h; how it was run: as §1
[5] = system: Escherichia coli; assay: Antibacterial activity against Escherichia coli K-12 BAS901 harboring genetically modified imp-4213, zab4292::Tn5 assessed as growth inhibition after 16 hrs by broth dilution method; format: functional; settings: K-12 BAS901, 16 h
How it was run: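 Kanamycin-resistant strain grown overnight in LB with kanamycin 50 µg/mL, diluted 10-fold, then shaken at 37 °C for 45 min–1 h (~10⁸ CFU/mL). Diluted ~1000-fold to 10⁵ CFU/mL in LB. DMSO stocks (20 mM) prepared as 4X working solutions in LB. Seven 1:2 serial dilutions mixed with equal-volume inoculum. OD600 read with shaking.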

[6] = system: BT-549; assay: Growth inhibition of human BT549 cells after 48 hrs by sulforhodamine B assay; format: functional; settings: BT-549, 48 h; how it was run: as §1
[7] = system: DU-145; assay: Growth inhibition of human DU145 cells after 48 hrs by sulforhodamine B assay; format: functional; settings: DU-145, 48 h; how it was run: as §1
[8] = system: NCI-H460; assay: Cytotoxicity against human NCI-H460 cells assessed as inhibition of cell viability by MTT assay; format: functional, cell-based
How it was run: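 NCI-H460 cells in RPMI 1640 with 10% FBS and 2 mM glutamine at 37 °C, 5% CO₂. Seeded at 10,000 cells/well for 12 h, then dosed in 1% FBS medium (DMSO below 0.1% final). MTT (10 µL of 5 mg/mL) for 4 h, formazan dissolved in DMSO for 45 min, absorbance at 562 nm. Triplicate wells, at least three runs (N = 9).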

[9] = system: HCT-15; assay: Growth inhibition of human HCT15 cells after 48 hrs by sulforhodamine B assay; format: functional; settings: HCT-15, 48 h; how it was run: as §1
[10] = system: MDA-MB-435; assay: Growth inhibition of human MDA-MB-435 cells after 48 hrs by sulforhodamine B assay; format: functional; settings: MDA-MB-435, 48 h; how it was run: as §1
[11] = system: CAKI-1; assay: Growth inhibition of human CAKI-1 cells after 48 hrs by sulforhodamine B assay; format: functional; settings: CAKI-1, 48 h; how it was run: as §1
[12] = system: PC-3; assay: Growth inhibition of human PC3 cells after 48 hrs by sulforhodamine B assay; format: functional; settings: PC-3, 48 h; how it was run: as §1
[13] = system: SNB-75; assay: Growth inhibition of human SNB75 cells after 48 hrs by sulforhodamine B assay; format: functional; settings: SNB-75, 48 h; how it was run: as §1
[14] = system: MCF7; assay: Growth inhibition of human MCF7 cells after 48 hrs by sulforhodamine B assay; format: functional; settings: MCF7, 48 h; how it was run: as §1
[15] = system: Escherichia coli; assay: Antibacterial activity against Escherichia coli K-12 MG1655 assessed as growth inhibition after 16 hrs by broth dilution method; format: functional; settings: K-12 substr. MG1655, 16 h
How it was run: (§2)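 Strains grown overnight in LB, diluted 10-fold, shaken at 37 °C for 45 min–1 h (~10⁸ CFU/mL), then diluted ~1000-fold to ~10⁵ CFU/mL. Broth dilution in LB: 20 mM DMSO stocks, 1:2 serial dilutions giving seven concentrations, inoculum added 1:1. OD600 read with shaking.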

[16] = Growth inhibition of human NCI-ADR-RES cells after 48 hrs by sulforhodamine B assay; format: functional; how it was run: as §1
[17] = system: HT-29; assay: Growth inhibition of human HT-29 cells after 48 hrs by sulforhodamine B assay; format: functional; settings: HT-29, 48 h; how it was run: as §1
[18] = system: A498; assay: Growth inhibition of human A498 cells after 48 hrs by sulforhodamine B assay; format: functional; settings: A498, 48 h; how it was run: as §1
[19] = system: SK-MEL-5; assay: Growth inhibition of human SK-MEL-5 cells after 48 hrs by sulforhodamine B assay; format: functional; settings: SK-MEL-5, 48 h; how it was run: as §1
[20] = system: A549; assay: Growth inhibition of human A549 cells after 48 hrs by sulforhodamine B assay; format: functional; settings: A549, 48 h; how it was run: as §1
[21] = Antibacterial activity against Bacillus subtilis JH642 containing trpC2 pheA1 assessed as growth inhibition after 16 hrs by broth dilution method; format: functional, Bacillus subtilis subsp. subtilis str. JH642; how it was run: as §2
[22] = system: NCI-H460; assay: Growth inhibition of human NCI-H460 cells after 48 hrs by sulforhodamine B assay; format: functional; settings: NCI-H460, 48 h; how it was run: as §1

SMILES | GI50 [1] [nM] | GI50 [2] [nM] | GI50 [3] [nM] | GI50 [4] [nM] | MIC [5] [µM] | GI50 [6] [nM] | GI50 [7] [nM] | IC50 [8] [nM] | GI50 [9] [nM] | GI50 [10] [nM] | GI50 [11] [nM] | GI50 [12] [nM] | GI50 [13] [nM] | GI50 [14] [nM] | MIC [15] [µM] | GI50 [16] [nM] | GI50 [17] [nM] | GI50 [18] [nM] | GI50 [19] [nM] | GI50 [20] [nM] | further results
CCCCCCCCCCCCO[C@@H]1O[C@@H](C)[C@H](O[C@@H]2O[C@@H](C)[C@H](OC(C)=O)[C@@H](O[C@@H]3O[C@@H](C)[C@H](OC(C)=O)[C@@H](O)[C@H]3OC(C)=O)[C@H]2O)[C@@H](O)[C@H]1O | 7110 | 3200 | 4120 | 5910 | > 64 | 7900 | 7940 | 90900 | 8390 | 7680 | 8780 | 2370 | 3420 | 4840 | > 64 | 9290 | 4350 | 6730 | 6210 | 6690 | MIC [21]: 32 µM (≈ 24 µg/mL); GI50 [22]: 6320 nM
CCCCCCCCCCCCO[C@@H]1O[C@@H](C)[C@H](O[C@@H]2O[C@@H](C)[C@H](OC(C)=O)[C@@H](O[C@@H]3O[C@@H](C)[C@H](OC(C)=O)[C@@H](O[C@@H]4O[C@@H](C)[C@H](OC(C)=O)[C@@H](OC(C)=O)[C@H]4OC(C)=O)[C@H]3OC(C)=O)[C@H]2O)[C@@H](O)[C@H]1O | 800 | 920 | 1040 | 840 | > 64 | 1050 | 800 | 16400 | 820 | 880 | 860 | 710 | 540 | 890 | > 64 | 920 | 910 | 670 | 760 | 800 | MIC [21]: > 64 µM; GI50 [22]: 930 nM
CCCCCCCCCCCCO[C@@H]1O[C@@H](C)[C@H](O[C@@H]2O[C@@H](C)[C@H](OC(C)=O)[C@@H](O[C@@H]3O[C@@H](C)[C@H](OC(C)=O)[C@@H](O[C@@H]4O[C@@H](C)[C@H](OC(C)=O)[C@@H](O)[C@H]4O)[C@H]3OC(C)=O)[C@H]2O)[C@@H](O)[C@H]1O | 4700 | 1450 | 1860 | 4840 | > 64 | 8460 | 7920 | 9100 | 7540 | 6000 | 8450 | 5300 | 1360 | 1740 | > 64 | 9150 | 8020 | 7570 | 1760 | 9470 | MIC [21]: 4 µM (≈ 3.76 µg/mL); GI50 [22]: 7580 nM
CCCCCCCCCCCCO[C@@H]1O[C@@H](C)[C@H](O[C@@H]2O[C@@H](C)[C@H](OC(C)=O)[C@@H](O[C@@H]3O[C@@H](C)[C@H](OC(C)=O)[C@@H](O[C@@H]4O[C@@H](C)[C@H](OC(C)=O)[C@@H](O)[C@H]4OC(C)=O)[C@H]3OC(C)=O)[C@H]2O)[C@@H](O)[C@H]1O | 830 | 860 | 960 | 770 | > 64 | 940 | 800 | 7500 | 1010 | 830 | 1420 | 820 | 500 | 870 | > 64 | 3380 | 970 | 730 | 740 | 1180 | MIC [21]: 4 µM (≈ 3.92 µg/mL); GI50 [22]: 940 nM
